Source: ChEMBL document CHEMBL1268933, “Discovery of a vorapaxar analog with increased aqueous solubility” (Bioorg Med Chem Lett, 2010)
Values after ≈ are worked out from the molar mass of the structure shown. Active and inactive are the calls of the source. The rule behind the calls is not given here.

Legend:
[1] = target: T1, Proteinase-activated receptor 1 (Homo sapiens, UniProt P25116); assay: Displacement of high affinity TRAP form human platelet PAR1
T1 sequence (P25116 whole entry): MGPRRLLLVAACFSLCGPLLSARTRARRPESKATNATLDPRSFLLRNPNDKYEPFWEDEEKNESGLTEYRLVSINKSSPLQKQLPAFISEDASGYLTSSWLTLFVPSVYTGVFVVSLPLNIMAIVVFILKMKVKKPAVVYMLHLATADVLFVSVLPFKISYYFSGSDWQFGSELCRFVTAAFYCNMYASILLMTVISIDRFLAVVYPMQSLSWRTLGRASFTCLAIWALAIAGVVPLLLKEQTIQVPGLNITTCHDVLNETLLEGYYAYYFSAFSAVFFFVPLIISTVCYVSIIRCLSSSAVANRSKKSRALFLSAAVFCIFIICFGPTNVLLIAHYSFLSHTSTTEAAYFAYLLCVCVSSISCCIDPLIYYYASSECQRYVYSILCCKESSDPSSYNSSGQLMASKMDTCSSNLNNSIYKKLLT
How it was run: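 Radioligand binding using human platelet membranes as PAR-1 source and tritiated haTRAP as radioligand; run in duplicate, compounds of high interest repeated n≥5 (SD 20%); Ki reported.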

[2] = Kinetic solubility of the compound; assay type: physicochemical
How it was run: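 Kinetic solubility: DMSO serial dilutions added to 10 mM phosphate buffer pH 7.4, equilibrated 30 min at room temperature; precipitate detected by nephelometry; solubility taken as highest concentration not scattering light.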

[3] = AUC in rat; assay type: ADME, organism-based; details: plasma
How it was run: (§1)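 High-throughput format rat pharmacokinetic screen; plasma AUC and Cmax determined.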

[4] = Cmax in rat; assay type: ADME, organism-based; details: in vivo; how it was run: as §1
[5] = Equilibrium solubility of the compound after 24 hrs; assay type: physicochemical
Platelet [6] = assay: Ex-vivo inhibition of PAR1-mediated aggregation of high affinity TRAP-stimulated cynomolgus monkey platelet at 0.1 mg/kg, po administered as single dose measured after 24 hrs; assay type: functional; details: Macaca fascicularis
How it was run: (§2)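 Cynomolgus monkeys (n = 3) given single oral dose of 0.1 or 0.3 mg/kg; ex vivo haTRAP-induced platelet aggregation measured at time points out to 24 h.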

Platelet [7] = assay: Ex-vivo inhibition of PAR1-mediated aggregation of high affinity TRAP-stimulated cynomolgus monkey platelet at 0.1 mg/kg, po administered as single dose measured up to 6 hrs; assay type: functional, organism-based; set-up: dose 0.1 mg/kg; details: Macaca fascicularis; how it was run: as §2
Platelet [8] = assay: Ex-vivo inhibition of PAR1-mediated aggregation of high affinity TRAP-stimulated cynomolgus monkey platelet at 0.3 mg/kg, po administered as single dose measured after 24 hrs; assay type: functional, organism-based; set-up: dose 0.3 mg/kg; details: Macaca fascicularis; how it was run: as §2
[9] = Tmax in monkey at 0.1 mg/kg, po; assay type: ADME, organism-based, Macaca mulatta; set-up: dose 0.1 mg/kg, route oral; details: rhesus monkey, in vivo
[10] = Tmax in monkey at 1 mg/kg, po; assay type: ADME, organism-based, Macaca mulatta; set-up: dose 1 mg/kg, route oral; details: rhesus monkey, in vivo
[11] = AUC (0 to 24 hrs) in monkey at 0.1 mg/kg, po; assay type: ADME, organism-based, Macaca mulatta; set-up: time < 24 hr, dose 0.1 mg/kg, route oral; details: rhesus monkey, plasma
[12] = Cmax in monkey at 0.1 mg/kg, po; assay type: ADME, organism-based, Macaca mulatta; set-up: dose 0.1 mg/kg, route oral; details: rhesus monkey, in vivo
[13] = AUC (0 to 24 hrs) in monkey at 1 mg/kg, po; assay type: ADME, organism-based, Macaca mulatta; set-up: time < 24 hr, dose 1 mg/kg, route oral; details: rhesus monkey, plasma
[14] = Cmax in monkey at 1 mg/kg, po; assay type: ADME, organism-based, Macaca mulatta; set-up: dose 1 mg/kg, route oral; details: rhesus monkey, in vivo
[15] = Permeability across human Caco-2 cell membrane; assay type: ADME, cell-based; details: read-out: permeability
Cytochrome P450 3A4 = Cytochrome P450 3A4 (Homo sapiens, UniProt P08684); assay: Inhibition of CYP3A4; assay type: ADME
Chain of Cytochrome P450 3A4 (P08684 whole entry): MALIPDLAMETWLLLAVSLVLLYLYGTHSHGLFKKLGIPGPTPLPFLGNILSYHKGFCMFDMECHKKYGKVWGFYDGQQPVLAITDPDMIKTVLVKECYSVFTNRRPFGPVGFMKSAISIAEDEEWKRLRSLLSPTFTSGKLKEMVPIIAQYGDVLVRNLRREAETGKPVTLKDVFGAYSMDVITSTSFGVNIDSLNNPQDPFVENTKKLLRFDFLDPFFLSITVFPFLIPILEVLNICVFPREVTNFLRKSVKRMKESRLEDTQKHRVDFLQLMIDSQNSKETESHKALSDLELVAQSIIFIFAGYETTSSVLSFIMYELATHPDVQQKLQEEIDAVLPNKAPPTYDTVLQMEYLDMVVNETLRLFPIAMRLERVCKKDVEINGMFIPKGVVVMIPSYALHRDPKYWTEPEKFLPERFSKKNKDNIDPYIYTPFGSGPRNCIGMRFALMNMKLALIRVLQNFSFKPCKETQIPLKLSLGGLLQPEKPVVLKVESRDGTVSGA
How it was run: (§3)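 CYP3A4, CYP2D6, CYP2C9 and CYP2C19 inhibition tested under both co-incubation and pre-incubation conditions; IC50 determined.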

Cytochrome P450 2D6 = Cytochrome P450 2D6 (Homo sapiens, UniProt P10635); assay: Inhibition of CYP2D6; assay type: ADME; how it was run: as §3
Chain of Cytochrome P450 2D6 (P10635 whole entry): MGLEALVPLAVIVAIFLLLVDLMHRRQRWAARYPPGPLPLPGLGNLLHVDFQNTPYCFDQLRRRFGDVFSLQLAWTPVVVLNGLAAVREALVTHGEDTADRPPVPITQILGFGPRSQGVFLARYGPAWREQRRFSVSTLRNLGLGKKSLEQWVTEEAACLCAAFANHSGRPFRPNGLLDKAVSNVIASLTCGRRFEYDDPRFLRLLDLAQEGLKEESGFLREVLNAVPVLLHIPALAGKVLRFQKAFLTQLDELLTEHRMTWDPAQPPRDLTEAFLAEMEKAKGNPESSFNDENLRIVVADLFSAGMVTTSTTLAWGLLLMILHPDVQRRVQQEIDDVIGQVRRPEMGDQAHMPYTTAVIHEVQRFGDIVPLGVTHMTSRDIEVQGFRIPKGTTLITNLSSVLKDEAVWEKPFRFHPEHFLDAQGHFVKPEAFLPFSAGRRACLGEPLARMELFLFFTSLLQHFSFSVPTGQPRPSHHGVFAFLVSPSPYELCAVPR

Cytochrome P450 2C9 = Cytochrome P450 2C9 (Homo sapiens, UniProt P11712); assay: Inhibition of CYP2C9; assay type: ADME; how it was run: as §3
Chain of Cytochrome P450 2C9 (P11712 whole entry): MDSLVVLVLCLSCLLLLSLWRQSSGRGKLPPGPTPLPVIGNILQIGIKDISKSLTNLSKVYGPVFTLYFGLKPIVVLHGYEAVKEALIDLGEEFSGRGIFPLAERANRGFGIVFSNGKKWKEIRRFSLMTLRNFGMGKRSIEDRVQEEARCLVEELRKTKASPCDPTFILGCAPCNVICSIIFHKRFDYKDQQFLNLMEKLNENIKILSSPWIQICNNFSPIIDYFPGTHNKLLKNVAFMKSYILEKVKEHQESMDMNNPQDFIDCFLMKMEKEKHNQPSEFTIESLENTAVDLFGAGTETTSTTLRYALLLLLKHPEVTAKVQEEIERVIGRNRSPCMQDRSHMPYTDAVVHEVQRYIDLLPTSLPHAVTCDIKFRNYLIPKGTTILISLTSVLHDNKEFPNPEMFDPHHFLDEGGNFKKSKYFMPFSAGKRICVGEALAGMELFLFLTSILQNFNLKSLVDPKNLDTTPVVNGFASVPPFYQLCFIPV

Cytochrome P450 2C19 = Cytochrome P450 2C19 (Homo sapiens, UniProt P33261); assay: Inhibition of CYP2C19; assay type: ADME; how it was run: as §3
Chain of Cytochrome P450 2C19 (P33261 whole entry): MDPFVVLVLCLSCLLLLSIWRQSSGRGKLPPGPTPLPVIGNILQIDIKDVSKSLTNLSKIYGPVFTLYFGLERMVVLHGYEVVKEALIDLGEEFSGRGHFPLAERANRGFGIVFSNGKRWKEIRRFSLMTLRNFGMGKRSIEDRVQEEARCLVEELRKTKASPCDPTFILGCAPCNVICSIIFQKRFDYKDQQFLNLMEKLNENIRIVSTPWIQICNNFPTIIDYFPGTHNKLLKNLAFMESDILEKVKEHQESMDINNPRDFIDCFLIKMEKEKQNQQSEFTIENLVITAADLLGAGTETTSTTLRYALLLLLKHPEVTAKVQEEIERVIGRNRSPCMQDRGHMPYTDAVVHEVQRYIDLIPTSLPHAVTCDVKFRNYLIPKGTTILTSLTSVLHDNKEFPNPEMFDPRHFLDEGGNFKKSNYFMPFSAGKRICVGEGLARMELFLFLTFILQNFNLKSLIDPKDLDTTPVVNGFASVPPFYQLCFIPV

Rhesus monkey = assay: Antithrombotic activity in monkey Folts model; assay type: functional, organism-based; details: Macaca mulatta
How it was run: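 Folts thrombosis model in anesthetized monkeys; escalating doses given intravenously in sequence to the same animal, alone or with ADP antagonist cangrelor; inhibition of cyclic flow reductions monitored.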

[16] = target: T2, PXR (nuclear receptor subfamily 1 group I member 2) (Homo sapiens, UniProt O75469); assay: Induction of human PXR at 10 uM
T2 sequence (O75469 whole entry): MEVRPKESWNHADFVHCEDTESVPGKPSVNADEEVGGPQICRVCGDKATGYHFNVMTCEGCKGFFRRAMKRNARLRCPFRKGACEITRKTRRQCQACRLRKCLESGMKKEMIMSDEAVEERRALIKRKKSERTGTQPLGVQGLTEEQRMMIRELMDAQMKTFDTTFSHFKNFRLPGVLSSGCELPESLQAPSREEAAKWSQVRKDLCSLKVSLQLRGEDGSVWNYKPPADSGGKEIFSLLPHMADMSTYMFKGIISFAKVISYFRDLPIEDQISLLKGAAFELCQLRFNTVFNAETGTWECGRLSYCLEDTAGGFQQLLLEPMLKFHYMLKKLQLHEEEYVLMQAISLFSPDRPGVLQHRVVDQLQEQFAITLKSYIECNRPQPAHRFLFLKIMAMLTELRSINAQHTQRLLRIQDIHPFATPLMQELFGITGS

SMILES | Ki [1] | solubility kinetic [2] | AUC [3] | Cmax [4] | other results
CCOC(=O)N[C@@H]1CC[C@@H]2[C@@H](C1)C[C@H]1C(=O)O[C@H](C)[C@H]1[C@H]2/C=C/c1ccc(-c2cccc(OC)c2)cn1 | 12 nM | < 5 µM | 319 ng·h/mL | 368 ng/mL | 
CCOC(=O)N[C@@H]1CC[C@@H]2[C@@H](C1)C[C@H]1C(=O)O[C@H](C)[C@H]1[C@H]2/C=C/c1ccc(-c2cccc(F)c2)cn1 [VORAPAXAR] | 8 nM | < 5 µM | 3060 ng·h/mL | 974 ng/mL | solubility thermodynamic at 24 h [5]: 2.8 µM (≈ 1.38 µg/mL)
CCOC(=O)N[C@@H]1CC[C@@H]2[C@@H](C1)C[C@H]1C(=O)O[C@H](C)[C@H]1[C@H]2/C=C/c1ccc(-c2cc(C)ccn2)cn1 | 144 nM |  |  |  | 
CCOC(=O)N[C@@H]1CC[C@@H]2[C@@H](C1)C[C@H]1C(=O)O[C@H](C)[C@H]1[C@H]2/C=C/c1ccc(-c2ccc(C)cn2)cn1 | 42 nM |  |  |  | 
CCOC(=O)N[C@@H]1CC[C@@H]2[C@@H](C1)C[C@H]1C(=O)O[C@H](C)[C@H]1[C@H]2/C=C/c1ccc(-c2ccncc2)cn1 | 250 nM |  |  |  | 
CCOC(=O)N[C@@H]1CC[C@@H]2[C@@H](C1)C[C@H]1C(=O)O[C@H](C)[C@H]1[C@H]2/C=C/c1ccc(-c2ccccn2)cn1 | 19 nM | 75 µM (≈ 35.7 µg/mL) | 10100 ng·h/mL | 3070 ng/mL | inhibition in vivo at 0.1 mg/kg (Platelet [6]): 70%; inhibition (Platelet [7]): Active; inhibition (Platelet [8]): Active; Tmax [9]: 60 min; Tmax [10]: 30 min; AUC(0-t) at 24 h [11]: 50 ng·h/mL; Cmax [12]: 16 ng/mL; AUC(0-t) at 24 h [13]: 2520 ng·h/mL; Cmax [14]: 236 ng/mL; Papp [15]: 28.3 ×10⁻⁶ cm/s; solubility thermodynamic at 24 h [5]: 67 µM (≈ 31.9 µg/mL); IC50 (Cytochrome P450 3A4): > 30000 nM; IC50 (Cytochrome P450 2D6): > 30000 nM; IC50 (Cytochrome P450 2C9): > 30000 nM; IC50 (Cytochrome P450 2C19): > 30000 nM; Activity (Rhesus monkey): Dose-dependent effect; induction at 10 µM [16]: 0.13%
CCOC(=O)N[C@@H]1CC[C@@H]2[C@@H](C1)C[C@H]1C(=O)O[C@H](C)[C@H]1[C@H]2/C=C/c1ccc(-c2ccoc2)cn1 | 61 nM | 12 µM (≈ 5.57 µg/mL) |  |  | 
CCOC(=O)N[C@@H]1CC[C@@H]2[C@@H](C1)C[C@H]1C(=O)O[C@H](C)[C@H]1[C@H]2/C=C/c1ccc(-c2nccs2)cn1 | 75 nM |  |  |  | 
CCOC(=O)N[C@@H]1CC[C@@H]2[C@@H](C1)C[C@H]1C(=O)O[C@H](C)[C@H]1[C@H]2/C=C/c1ccc(-c2ccccc2C#N)cn1 | 15 nM | 12 µM (≈ 6 µg/mL) | 5220 ng·h/mL | 1570 ng/mL | 
CCOC(=O)N[C@@H]1CC[C@@H]2[C@@H](C1)C[C@H]1C(=O)O[C@H](C)[C@H]1[C@H]2/C=C/c1ccc(-c2cccnc2)cn1 | 240 nM |  |  |  | 
CCOC(=O)N[C@@H]1CC[C@@H]2[C@@H](C1)C[C@H]1C(=O)O[C@H](C)[C@H]1[C@H]2/C=C/c1ccc(-c2cncnc2)cn1 | 337 nM |  |  |  | 
